Results from ChEMBL document CHEMBL3588757, “Structure-based design, synthesis and biological testing of piperazine-linked bis-epipodophyllotoxin etoposide analogs” (Bioorg Med Chem, 2015).

Legend:
Format in all cases: functional
SF-268 = test: Cytotoxicity against human SF268 cells assessed as cell growth at 50 uM by SRB assay; conditions: read-out: Activity
SR [1] = test: Cytotoxicity against human SR cells assessed as cell growth at 0.005 uM by SRB assay; conditions: read-out: Activity
HCT-116 [2] = test: Cytotoxicity against human HCT116 cells assessed as cell growth at 50 uM by SRB assay; conditions: read-out: Activity
Outline: (§1)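 Measured in the NCI-60 human tumour cell line panel using five-dose testing. Growth was recorded at each dose for each cell line, and a GI50 was derived for each line.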

TK-10 = test: Cytotoxicity against human TK10 cells assessed as cell growth at 5 uM by SRB assay; conditions: read-out: Activity
NCI-H460 [3] = test: Cytotoxicity against human NCI-H460 cells assessed as cell growth at 50 uM by SRB assay; conditions: read-out: Activity
SN12C [4] = test: Cytotoxicity against human SN12C cells assessed as cell growth at 5 uM by SRB assay; conditions: read-out: Activity
NCI-H23 = test: Cytotoxicity against human NCI-H23 cells assessed as cell growth at 5 uM by SRB assay; conditions: read-out: Activity
LOX IMVI [5] = test: Cytotoxicity against human LOXIMVI cells by SRB assay
Outline: (§2)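 NCI-60 panel screen; 5-dose testing giving GI50 per cell line, plus a single 10 µM one-dose test. Method details not given beyond the NCI screen.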

UACC-62 [6] = test: Cytotoxicity against human UACC62 cells assessed as cell growth at 0.005 uM by SRB assay; conditions: read-out: Activity
RXF 393 = test: Cytotoxicity against human RXF393 cells assessed as cell growth at 50 uM by SRB assay; conditions: read-out: Activity
SK-MEL-5 = test: Cytotoxicity against human SK-MEL-5 cells assessed as cell growth at 5 uM by SRB assay; conditions: read-out: Activity
U-251 [7] = test: Cytotoxicity against human U251 cells assessed as cell growth at 0.05 uM by SRB assay; conditions: read-out: Activity
MOLT-4 = test: Cytotoxicity against human MOLT4 cells assessed as cell growth at 0.005 uM by SRB assay; conditions: read-out: Activity
SK-MEL-2 [8] = test: Cytotoxicity against human SK-MEL-2 cells assessed as cell growth at 5 uM by SRB assay; conditions: read-out: Activity
T47D [9] = test: Cytotoxicity against human T47D cells assessed as cell growth at 5 uM by SRB assay; conditions: read-out: Activity
A498 = test: Cytotoxicity against human A498 cells by SRB assay
MDA-MB-231 = test: Cytotoxicity against human MDA-MB-231/ATCC cells assessed as cell growth at 50 uM by SRB assay; conditions: read-out: Activity
UACC-62 [10] = test: Cytotoxicity against human UACC62 cells assessed as cell growth at 5 uM by SRB assay; conditions: read-out: Activity
UO-31 = test: Cytotoxicity against human UO31 cells assessed as cell growth at 0.05 uM by SRB assay; conditions: read-out: Activity
LOX IMVI [11] = test: Cytotoxicity against human LOXIMVI cells assessed as cell growth at 0.5 uM by SRB assay; conditions: read-out: Activity
T47D [12] = test: Cytotoxicity against human T47D cells assessed as cell growth at 50 uM by SRB assay; conditions: read-out: Activity
KM12 [13] = test: Cytotoxicity against human KM12 cells assessed as cell growth at 50 uM by SRB assay; conditions: read-out: Activity
SN12C [14] = test: Cytotoxicity against human SN12C cells by SRB assay; outline: as §2
MDA-MB-468 [15] = test: Cytotoxicity against human MDA-MB-468 cells assessed as cell growth at 5 uM by SRB assay; conditions: read-out: Activity
KM12 [16] = test: Cytotoxicity against human KM12 cells assessed as cell growth at 0.005 uM by SRB assay; conditions: read-out: Activity
BT-549 = test: Cytotoxicity against human BT549 cells assessed as cell growth at 0.005 uM by SRB assay; conditions: read-out: Activity
HOP-92 [17] = test: Cytotoxicity against human HOP92 cells assessed as cell growth at 50 uM by SRB assay; conditions: read-out: Activity; outline: as §1
SNB-75 [18] = test: Cytotoxicity against human SNB75 cells assessed as cell growth at 0.5 uM by SRB assay; conditions: read-out: Activity
MDA-MB-435 [19] = test: Cytotoxicity against human MDA-MB-435 cells assessed as cell growth at 0.5 uM by SRB assay; conditions: read-out: Activity
HOP-92 [20] = test: Cytotoxicity against human HOP92 cells by SRB assay; outline: as §1
SR [21] = test: Cytotoxicity against human SR cells assessed as cell growth at 0.05 uM by SRB assay; conditions: read-out: Activity
HCC 2998 = test: Cytotoxicity against human HCC2998 cells assessed as cell growth at 0.05 uM by SRB assay; conditions: read-out: Activity; outline: as §1
KM12 [22] = test: Cytotoxicity against human KM12 cells assessed as cell growth at 0.05 uM by SRB assay; conditions: read-out: Activity
U-251 [23] = test: Cytotoxicity against human U251 cells assessed as cell growth at 50 uM by SRB assay; conditions: read-out: Activity
PC-3 = test: Cytotoxicity against human PC3 cells assessed as cell growth at 0.5 uM by SRB assay; conditions: read-out: Activity
SNB-19 = test: Cytotoxicity against human SNB19 cells assessed as cell growth at 5 uM by SRB assay; conditions: read-out: Activity
MDA-MB-435 [24] = test: Cytotoxicity against human MDA-MB-435 cells assessed as cell growth at 50 uM by SRB assay; conditions: read-out: Activity
SNB-75 [25] = test: Cytotoxicity against human SNB75 cells assessed as cell growth at 50 uM by SRB assay; conditions: read-out: Activity
HCT-116 [26] = test: Cytotoxicity against human HCT116 cells assessed as cell growth at 0.05 uM by SRB assay; conditions: read-out: Activity; outline: as §1
MDA-MB-468 [27] = test: Cytotoxicity against human MDA-MB-468 cells assessed as cell growth at 0.005 uM by SRB assay; conditions: read-out: Activity
SK-MEL-2 [28] = test: Cytotoxicity against human SK-MEL-2 cells assessed as cell growth at 50 uM by SRB assay; conditions: read-out: Activity
SK-MEL-2 [29] = test: Cytotoxicity against human SK-MEL-2 cells assessed as cell growth at 0.05 uM by SRB assay; conditions: read-out: Activity
NCI-H460 [30] = test: Cytotoxicity against human NCI-H460 cells by SRB assay; outline: as §2
OVCAR-4 = test: Cytotoxicity against human OVCAR4 cells assessed as cell growth at 0.05 uM by SRB assay; conditions: read-out: Activity
HCT-15 = test: Cytotoxicity against human HCT15 cells assessed as cell growth at 0.5 uM by SRB assay; conditions: read-out: Activity; outline: as §1
[31] = read-out: LC50 (the source's name)
[32] = read-out: pLC50 (the source's name) (converted)

SMILES: COc1cc([C@@H]2c3cc4c(cc3[C@@H](NC(=O)CN3CCN(CCCCCCCCCCN5CCN(CC(=O)N[C@@H]6c7cc8c(cc7[C@@H](c7cc(OC)c(O)c(OC)c7)[C@H]7C(=O)OC[C@@H]76)OCO8)CC5)CC3)[C@H]3COC(=O)[C@H]23)OCO4)cc(OC)c1O
- growth at 50 µM (SF-268): -40%
- growth at 0.005 µM (SR [1]): 98%
- growth at 50 µM (HCT-116 [2]): -51%
- growth at 5 µM (TK-10): -4%
- growth at 50 µM (NCI-H460 [3]): -81%
- growth at 5 µM (SN12C [4]): 3%
- growth at 5 µM (NCI-H23): -35%
- GI50 (LOX IMVI [5]; read-out: GI50): 0.0731 µM
- GI50 (LOX IMVI [5]; read-out: pGI50 (converted)): 0.0724 µM
- growth at 0.005 µM (UACC-62 [6]): 91%
- growth at 50 µM (RXF 393): -47%
- growth at 5 µM (SK-MEL-5): 52%
- growth at 0.05 µM (U-251 [7]): 69%
- growth at 0.005 µM (MOLT-4): 88%
- growth at 5 µM (SK-MEL-2 [8]): 47%
- growth at 5 µM (T47D [9]): 16%
- CC50 (A498; [31]): 14.6 µM
- GI50 (A498; read-out: pGI50 (converted)): 0.513 µM
- CC50 (A498; [32]): 14.8 µM
- TGI (A498; read-out: pTGI (converted)): 3.55 µM
- growth at 50 µM (MDA-MB-231): -54%
- growth at 5 µM (UACC-62 [10]): 65%
- growth at 0.05 µM (UO-31): 85%
- growth at 0.5 µM (LOX IMVI [11]): 21%
- growth at 50 µM (T47D [12]): -40%
- growth at 50 µM (KM12 [13]): -31%
- GI50 (SN12C [14]; read-out: GI50): 0.185 µM
- CC50 (SN12C [14]; [31]): > 50 µM
- TGI (SN12C [14]; read-out: TGI): 5.82 µM
- GI50 (SN12C [14]; read-out: pGI50 (converted)): 0.186 µM
- CC50 (SN12C [14]; [32]): > 50.1 µM
- TGI (SN12C [14]; read-out: pTGI (converted)): 5.89 µM
- growth at 5 µM (MDA-MB-468 [15]): -29%
- growth at 0.005 µM (KM12 [16]): 97%
- growth at 0.005 µM (BT-549): 94%
- growth at 50 µM (HOP-92 [17]): -46%
- growth at 0.5 µM (SNB-75 [18]): 34%
- growth at 0.5 µM (MDA-MB-435 [19]): 39%
- GI50 (HOP-92 [20]; read-out: GI50): 0.14 µM
- CC50 (HOP-92 [20]; [31]): > 50 µM
- TGI (HOP-92 [20]; read-out: TGI): 2.58 µM
- GI50 (HOP-92 [20]; read-out: pGI50 (converted)): 0.141 µM
- CC50 (HOP-92 [20]; [32]): > 50.1 µM
- TGI (HOP-92 [20]; read-out: pTGI (converted)): 2.57 µM
- growth at 0.05 µM (SR [21]): 85%
- growth at 0.05 µM (HCC 2998): 83%
- growth at 0.05 µM (KM12 [22]): 91%
- growth at 50 µM (U-251 [23]): -79%
- growth at 0.5 µM (PC-3): 61%
- growth at 5 µM (SNB-19): -81%
- growth at 50 µM (MDA-MB-435 [24]): -40%
- growth at 50 µM (SNB-75 [25]): -26%
- growth at 0.05 µM (HCT-116 [26]): 77%
- growth at 0.005 µM (MDA-MB-468 [27]): 95%
- growth at 50 µM (SK-MEL-2 [28]): -59%
- growth at 0.05 µM (SK-MEL-2 [29]): 89%
- GI50 (NCI-H460 [30]; read-out: GI50): 2.66 µM
- CC50 (NCI-H460 [30]; [31]): 26.9 µM
- TGI (NCI-H460 [30]; read-out: TGI): 9.82 µM
- GI50 (NCI-H460 [30]; read-out: pGI50 (converted)): 2.63 µM
- CC50 (NCI-H460 [30]; [32]): 26.9 µM
- TGI (NCI-H460 [30]; read-out: pTGI (converted)): 9.77 µM
- growth at 0.05 µM (OVCAR-4): 94%
- growth at 0.5 µM (HCT-15): 45%
